In ChEMBL document CHEMBL5661979, “Pharmacological inhibition of BMK1 suppresses tumor growth through promyelocytic leukemia protein” (Cancer Cell, 2010):

How the values were obtained:
[1] = biological target: Serine/threonine-protein kinase 24 (Homo sapiens, UniProt Q9Y6E0); experiment: Inhibition of MST3 in human HeLa cells lysate at 50 uM pre incubated for 15 mins followed by ADP acyl phosphate probe addition and measured after 10 mins by LC-MS/MS analysis relative to control; format: subcellular; details: time 25.0 min
[2] = Inhibition of MSK1/2 domain 1 in human HeLa cells lysate at 50 uM pre incubated for 15 mins followed by ATP acyl phosphate probe addition and measured after 10 mins by LC-MS/MS analysis relative to control; details: 25 min, condition cancer
[3] = biological target: Serine/threonine-protein kinase PLK1 (Homo sapiens, UniProt P53350); experiment: Inhibition of PLK1 K2 site in human HeLa cells lysate pre incubated for 15 mins followed by ATP acyl phosphate probe addition and measured after 10 mins by LC-MS/MS analysis; format: subcellular
[4] = Inhibition of CDK5/PRKX/PRKY in human HeLa cells lysate at 10 uM pre incubated for 15 mins followed by ADP acyl phosphate probe addition and measured after 10 mins by LC-MS/MS analysis relative to control; details: 25 min, condition cancer
Procedure, shortened: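 KiNativ profiling in HeLa lysate (5 mg/mL total protein). Lysate incubated 15 min with inhibitor at 50, 10, 2, 0.8 or 0 μM. ATP or ADP acylphosphate probe then added (5 μM final) and reacted 10 min. Reaction stopped with urea and analysed by targeted MS, using up to four fragment ions per kinase peptide-probe conjugate. % inhibition taken against untreated lysate. Run in duplicate.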

[5] = biological target: Dual specificity mitogen-activated protein kinase kinase; MEK1/2 (Homo sapiens, UniProt P36507+Q02750); experiment: Inhibition of MAP2K1/MAP2K2 in human HeLa cells lysate at 2 uM pre incubated for 15 mins followed by ATP acyl phosphate probe addition and measured after 10 mins by LC-MS/MS analysis relative to control; format: subcellular; details: time 25.0 min
[6] = biological target: Mitogen-activated protein kinase 3 (Homo sapiens, UniProt P27361); experiment: Inhibition of ERK1 in human HeLa cells lysate at 10 uM pre incubated for 15 mins followed by ADP acyl phosphate probe addition and measured after 10 mins by LC-MS/MS analysis relative to control; format: subcellular; details: time 25.0 min
[7] = biological target: Phosphatidylinositol 4-kinase alpha (Homo sapiens, UniProt P42356); experiment: Inhibition of PIK4CA in human HeLa cells lysate pre incubated for 15 mins followed by ATP acyl phosphate probe addition and measured after 10 mins by LC-MS/MS analysis; format: subcellular
[8] = biological target: Ribosomal protein S6 kinase alpha-5 (Homo sapiens, UniProt O75582); experiment: Inhibition of MSK1 in human HeLa cells lysate pre incubated for 15 mins followed by ATP acyl phosphate probe addition and measured after 10 mins by LC-MS/MS analysis; format: subcellular
[9] = biological target: Serine/threonine-protein kinase Aurora (Homo sapiens, UniProt Q96GD4+Q9UQB9+O14965); experiment: Inhibition of AURA/AURB/AURC in human HeLa cells lysate pre incubated for 15 mins followed by ATP acyl phosphate probe addition and measured after 10 mins by LC-MS/MS analysis; format: subcellular
Procedure, shortened: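 KiNativ-type profiling in HeLa lysate (5 mg/mL total protein). Lysate preincubated 15 min with inhibitor at 50, 10, 2, 0.8 or 0 μM, then ATP or ADP acylphosphate probe added (5 μM final) for 10 min. Reaction stopped with urea and analysed by targeted MS, using up to four fragment ions per kinase peptide-probe conjugate. % inhibition calculated against untreated lysate. Duplicate reactions.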

[10] = biological target: T1, Phosphatidylinositol 5-phosphate 4-kinase type-2 alpha (Homo sapiens, UniProt P48426); experiment: Inhibition of PIP5K2A in human HeLa cells lysate pre incubated for 15 mins followed by ADP acyl phosphate probe addition and measured after 10 mins by LC-MS/MS analysis; format: subcellular
T1 sequence (P48426 whole entry): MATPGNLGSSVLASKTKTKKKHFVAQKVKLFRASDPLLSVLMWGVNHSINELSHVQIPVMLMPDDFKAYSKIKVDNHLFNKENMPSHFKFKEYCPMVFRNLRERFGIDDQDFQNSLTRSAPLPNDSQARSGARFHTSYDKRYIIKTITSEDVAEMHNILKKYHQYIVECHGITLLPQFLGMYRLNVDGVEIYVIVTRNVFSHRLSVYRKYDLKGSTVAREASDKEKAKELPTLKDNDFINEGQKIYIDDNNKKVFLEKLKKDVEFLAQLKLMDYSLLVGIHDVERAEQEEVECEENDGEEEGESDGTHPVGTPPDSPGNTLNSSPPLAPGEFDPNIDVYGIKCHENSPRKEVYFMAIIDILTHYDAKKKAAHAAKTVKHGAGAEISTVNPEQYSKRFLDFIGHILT

[11] = biological target: Mitogen-activated protein kinase kinase kinase 5 (Homo sapiens) (UniProt Q99683); experiment: Inhibition of MAP3K5 in human HeLa cells lysate at 10 uM pre incubated for 15 mins followed by ATP acyl phosphate probe addition and measured after 10 mins by LC-MS/MS analysis relative to control; format: subcellular; details: time 25.0 min
[12] = biological target: SRSF protein kinase 1 (Homo sapiens, UniProt Q96SB4); experiment: Inhibition of SRPK1 in human HeLa cells lysate pre incubated for 15 mins followed by ATP acyl phosphate probe addition and measured after 10 mins by LC-MS/MS analysis; format: subcellular
[13] = Toxicity in C57Bl/6 mouse assessed as effect on calcium level at 50 mg/kg, ip for 14 days (reference value: 9.9 mg/dl); format: organism-based; details: in vivo, 336 h, time 14 day
[14] = biological target: Mitogen-activated protein kinase kinase kinase 2 (Homo sapiens, UniProt Q9Y2U5); experiment: Inhibition of MAP3K2 in human HeLa cells lysate pre incubated for 15 mins followed by ADP acyl phosphate probe addition and measured after 10 mins by LC-MS/MS analysis; format: subcellular
[15] = biological target: T2, Phosphorylase b kinase gamma catalytic chain, liver/testis isoform (Homo sapiens) (UniProt P15735); experiment: Inhibition of PHKg2 in human HeLa cells lysate at 2 uM pre incubated for 15 mins followed by ATP acyl phosphate probe addition and measured after 10 mins by LC-MS/MS analysis relative to control; format: subcellular; details: time 25.0 min
T2 sequence (whole entry): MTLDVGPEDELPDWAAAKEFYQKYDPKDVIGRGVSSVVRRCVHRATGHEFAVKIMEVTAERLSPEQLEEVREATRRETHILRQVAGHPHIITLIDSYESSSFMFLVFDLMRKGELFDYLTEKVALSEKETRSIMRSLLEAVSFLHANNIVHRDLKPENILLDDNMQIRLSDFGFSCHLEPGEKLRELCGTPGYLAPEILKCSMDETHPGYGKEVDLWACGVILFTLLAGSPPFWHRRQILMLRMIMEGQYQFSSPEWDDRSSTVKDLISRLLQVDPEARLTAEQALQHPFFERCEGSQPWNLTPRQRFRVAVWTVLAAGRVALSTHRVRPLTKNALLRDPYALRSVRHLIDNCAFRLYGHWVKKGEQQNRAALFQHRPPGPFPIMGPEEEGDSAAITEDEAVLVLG

[16] = biological target: Phosphatidylinositol 5-phosphate 4-kinase type-2 beta (Homo sapiens) (UniProt P78356); experiment: Inhibition of PIP5K2B in human HeLa cells lysate at 2 uM pre incubated for 15 mins followed by ATP acyl phosphate probe addition and measured after 10 mins by LC-MS/MS analysis relative to control; format: subcellular; details: time 25.0 min
[17] = biological target: Transcription intermediary factor 1-beta (Homo sapiens, UniProt Q13263); experiment: Inhibition of TIF1b in human HeLa cells lysate pre incubated for 15 mins followed by ATP acyl phosphate probe addition and measured after 10 mins by LC-MS/MS analysis; format: subcellular
Chain of Transcription intermediary factor 1-beta (Q13263 whole entry): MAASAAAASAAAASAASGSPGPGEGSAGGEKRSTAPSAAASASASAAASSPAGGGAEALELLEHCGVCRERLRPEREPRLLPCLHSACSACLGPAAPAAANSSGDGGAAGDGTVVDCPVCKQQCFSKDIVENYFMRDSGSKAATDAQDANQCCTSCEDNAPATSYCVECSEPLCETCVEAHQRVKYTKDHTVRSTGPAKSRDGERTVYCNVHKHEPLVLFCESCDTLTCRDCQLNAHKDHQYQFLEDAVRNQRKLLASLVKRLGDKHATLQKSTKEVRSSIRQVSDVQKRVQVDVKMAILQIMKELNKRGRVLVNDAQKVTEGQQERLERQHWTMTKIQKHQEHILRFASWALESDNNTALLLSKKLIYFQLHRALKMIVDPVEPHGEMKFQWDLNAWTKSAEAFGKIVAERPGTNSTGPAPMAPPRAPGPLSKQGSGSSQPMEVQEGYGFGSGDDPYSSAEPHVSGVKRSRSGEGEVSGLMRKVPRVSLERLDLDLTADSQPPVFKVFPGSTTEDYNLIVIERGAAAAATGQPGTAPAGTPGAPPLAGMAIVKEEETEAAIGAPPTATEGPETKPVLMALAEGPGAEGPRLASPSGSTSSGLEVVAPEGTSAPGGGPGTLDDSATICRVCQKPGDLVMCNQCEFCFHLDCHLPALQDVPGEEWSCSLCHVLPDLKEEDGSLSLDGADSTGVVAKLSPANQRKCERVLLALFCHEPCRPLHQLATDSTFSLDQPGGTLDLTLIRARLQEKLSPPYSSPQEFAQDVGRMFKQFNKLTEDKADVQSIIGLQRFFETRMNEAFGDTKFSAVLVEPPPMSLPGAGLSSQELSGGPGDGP

Chain of Mitogen-activated protein kinase kinase kinase 5 (Homo sapiens) (Q99683 whole entry): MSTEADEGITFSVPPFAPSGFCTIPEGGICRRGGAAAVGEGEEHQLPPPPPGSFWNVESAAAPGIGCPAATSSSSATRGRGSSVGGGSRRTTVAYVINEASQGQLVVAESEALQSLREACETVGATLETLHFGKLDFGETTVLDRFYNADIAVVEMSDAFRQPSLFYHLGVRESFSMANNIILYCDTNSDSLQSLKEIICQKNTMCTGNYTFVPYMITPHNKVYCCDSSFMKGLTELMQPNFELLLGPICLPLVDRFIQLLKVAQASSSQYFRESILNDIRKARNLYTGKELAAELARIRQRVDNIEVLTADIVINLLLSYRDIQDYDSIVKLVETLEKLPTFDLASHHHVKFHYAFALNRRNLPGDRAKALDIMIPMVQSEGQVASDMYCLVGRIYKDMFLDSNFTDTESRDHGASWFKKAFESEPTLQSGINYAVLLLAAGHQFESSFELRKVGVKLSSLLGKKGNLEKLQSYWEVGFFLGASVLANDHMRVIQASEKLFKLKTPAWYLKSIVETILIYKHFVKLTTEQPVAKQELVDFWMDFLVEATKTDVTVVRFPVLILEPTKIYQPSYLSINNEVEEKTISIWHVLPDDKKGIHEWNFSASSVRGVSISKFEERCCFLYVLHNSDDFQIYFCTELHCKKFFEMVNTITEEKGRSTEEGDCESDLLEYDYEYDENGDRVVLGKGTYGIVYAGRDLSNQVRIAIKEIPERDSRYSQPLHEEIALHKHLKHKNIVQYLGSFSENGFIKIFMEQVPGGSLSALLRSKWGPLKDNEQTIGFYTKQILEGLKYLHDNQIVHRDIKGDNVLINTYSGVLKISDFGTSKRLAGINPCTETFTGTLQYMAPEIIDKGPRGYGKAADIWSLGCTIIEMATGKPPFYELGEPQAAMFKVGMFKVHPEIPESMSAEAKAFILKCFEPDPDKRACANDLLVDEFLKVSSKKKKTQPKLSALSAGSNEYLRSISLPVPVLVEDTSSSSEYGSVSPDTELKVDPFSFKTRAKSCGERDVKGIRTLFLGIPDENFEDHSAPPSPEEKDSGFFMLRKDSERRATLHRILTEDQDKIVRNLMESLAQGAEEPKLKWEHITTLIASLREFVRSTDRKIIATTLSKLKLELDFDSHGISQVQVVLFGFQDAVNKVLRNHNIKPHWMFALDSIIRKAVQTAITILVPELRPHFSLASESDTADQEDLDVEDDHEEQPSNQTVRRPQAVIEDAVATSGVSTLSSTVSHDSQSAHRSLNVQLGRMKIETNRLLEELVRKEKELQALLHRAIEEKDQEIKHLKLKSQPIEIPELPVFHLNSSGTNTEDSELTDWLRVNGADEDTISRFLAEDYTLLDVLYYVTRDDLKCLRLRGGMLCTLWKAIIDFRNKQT
Chain of Mitogen-activated protein kinase 3 (P27361 whole entry): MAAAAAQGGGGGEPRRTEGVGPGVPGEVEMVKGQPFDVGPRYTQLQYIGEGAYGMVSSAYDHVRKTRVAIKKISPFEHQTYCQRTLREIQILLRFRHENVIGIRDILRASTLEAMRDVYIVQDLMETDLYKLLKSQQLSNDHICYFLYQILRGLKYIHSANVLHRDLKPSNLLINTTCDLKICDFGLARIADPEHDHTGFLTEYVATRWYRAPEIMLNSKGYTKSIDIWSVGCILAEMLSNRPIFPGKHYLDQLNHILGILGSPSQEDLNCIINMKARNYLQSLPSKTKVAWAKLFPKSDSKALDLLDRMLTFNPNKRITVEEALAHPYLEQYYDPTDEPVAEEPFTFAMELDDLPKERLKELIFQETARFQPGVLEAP
Chain of Mitogen-activated protein kinase kinase kinase 2 (Q9Y2U5 whole entry, canonical isoform): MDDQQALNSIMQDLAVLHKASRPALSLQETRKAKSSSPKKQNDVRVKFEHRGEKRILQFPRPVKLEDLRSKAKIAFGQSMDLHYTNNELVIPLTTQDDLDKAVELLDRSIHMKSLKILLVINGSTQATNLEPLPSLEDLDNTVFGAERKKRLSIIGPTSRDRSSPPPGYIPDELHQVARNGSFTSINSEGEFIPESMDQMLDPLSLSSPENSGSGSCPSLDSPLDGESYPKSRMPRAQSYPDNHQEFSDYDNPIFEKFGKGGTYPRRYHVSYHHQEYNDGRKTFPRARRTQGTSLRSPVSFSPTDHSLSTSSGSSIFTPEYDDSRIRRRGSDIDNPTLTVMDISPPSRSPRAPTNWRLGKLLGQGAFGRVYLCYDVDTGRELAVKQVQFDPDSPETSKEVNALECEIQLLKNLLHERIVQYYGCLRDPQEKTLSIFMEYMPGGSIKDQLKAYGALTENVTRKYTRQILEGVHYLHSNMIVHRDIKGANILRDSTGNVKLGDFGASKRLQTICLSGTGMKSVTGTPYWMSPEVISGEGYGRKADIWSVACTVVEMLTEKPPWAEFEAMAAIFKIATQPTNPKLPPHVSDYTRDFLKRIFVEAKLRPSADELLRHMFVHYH
Chain of Serine/threonine-protein kinase 24 (Q9Y6E0 whole entry, looked up): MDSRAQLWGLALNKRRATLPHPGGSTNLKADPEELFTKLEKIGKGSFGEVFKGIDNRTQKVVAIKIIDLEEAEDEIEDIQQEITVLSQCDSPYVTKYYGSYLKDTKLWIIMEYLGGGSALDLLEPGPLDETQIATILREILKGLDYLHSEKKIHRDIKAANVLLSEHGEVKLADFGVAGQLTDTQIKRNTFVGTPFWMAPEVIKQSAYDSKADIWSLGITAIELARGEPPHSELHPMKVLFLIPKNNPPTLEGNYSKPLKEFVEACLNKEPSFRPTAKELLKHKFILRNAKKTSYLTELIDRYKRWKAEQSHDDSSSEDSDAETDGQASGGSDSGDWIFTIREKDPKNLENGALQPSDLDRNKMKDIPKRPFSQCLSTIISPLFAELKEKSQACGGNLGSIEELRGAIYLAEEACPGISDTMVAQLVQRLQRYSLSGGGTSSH
Chain of Ribosomal protein S6 kinase alpha-5 (O75582 whole entry): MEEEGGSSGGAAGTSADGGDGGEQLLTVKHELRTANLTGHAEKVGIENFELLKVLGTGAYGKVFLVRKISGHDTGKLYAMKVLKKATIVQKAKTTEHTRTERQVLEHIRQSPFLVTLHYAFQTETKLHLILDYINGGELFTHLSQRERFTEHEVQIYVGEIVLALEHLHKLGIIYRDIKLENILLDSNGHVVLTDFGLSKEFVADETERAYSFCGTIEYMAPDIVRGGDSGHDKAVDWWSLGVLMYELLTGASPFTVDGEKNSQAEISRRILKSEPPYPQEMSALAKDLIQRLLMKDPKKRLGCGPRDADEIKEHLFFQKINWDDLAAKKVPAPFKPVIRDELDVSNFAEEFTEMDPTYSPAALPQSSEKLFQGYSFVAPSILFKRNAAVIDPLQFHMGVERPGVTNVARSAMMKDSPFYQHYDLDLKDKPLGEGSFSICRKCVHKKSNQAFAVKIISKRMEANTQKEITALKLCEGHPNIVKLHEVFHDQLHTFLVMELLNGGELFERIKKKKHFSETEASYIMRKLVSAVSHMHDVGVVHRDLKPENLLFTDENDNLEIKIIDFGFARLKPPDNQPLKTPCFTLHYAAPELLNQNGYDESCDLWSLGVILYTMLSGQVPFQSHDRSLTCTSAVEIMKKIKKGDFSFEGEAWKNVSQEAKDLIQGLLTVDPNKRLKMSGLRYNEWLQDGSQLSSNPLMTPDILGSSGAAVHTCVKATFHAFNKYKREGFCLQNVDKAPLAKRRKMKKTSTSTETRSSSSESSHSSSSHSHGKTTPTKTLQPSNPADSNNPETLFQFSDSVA
Chain of Phosphatidylinositol 5-phosphate 4-kinase type-2 beta (Homo sapiens) (P78356 whole entry): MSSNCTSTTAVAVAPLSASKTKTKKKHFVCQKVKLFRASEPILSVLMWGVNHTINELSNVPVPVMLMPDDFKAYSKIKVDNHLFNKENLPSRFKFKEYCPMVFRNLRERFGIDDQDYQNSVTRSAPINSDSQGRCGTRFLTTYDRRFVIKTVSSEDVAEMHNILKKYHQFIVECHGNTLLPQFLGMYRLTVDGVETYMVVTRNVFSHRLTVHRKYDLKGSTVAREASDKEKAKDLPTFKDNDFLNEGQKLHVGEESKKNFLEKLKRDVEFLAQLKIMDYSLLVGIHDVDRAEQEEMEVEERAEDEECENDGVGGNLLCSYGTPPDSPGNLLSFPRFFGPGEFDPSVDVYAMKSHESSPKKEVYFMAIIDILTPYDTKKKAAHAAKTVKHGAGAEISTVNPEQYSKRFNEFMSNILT

CCOc1cc(N2CCC(O)CC2)ccc1Nc1ncc2c(n1)N(C)c1ccccc1C(=O)N2C
inhibition [1]: -8.5%
inhibition at 50 µM [2]: -21.5%
IC50 [3]: > 50 µM
inhibition at 10 µM [4]: -0.1%
inhibition [5]: 0.6%
inhibition [6]: -3.9%
IC50 [7]: 36 µM
IC50 [8]: > 50 µM
IC50 [9]: > 50 µM
IC50 [10]: > 50 µM
inhibition [11]: 12.5%
IC50 [12]: > 50 µM
Activity [13]: 9.1 mg/dL
IC50 [14]: > 50 µM
inhibition [15]: 3.7%
inhibition [16]: -2.7%
IC50 [17]: > 50 µM
